# SENP1 FRET inh = human SENP1 catalytic domain inhibitors, primary screen, biochemical, FRET, uHTS | Sentrin-specific protease 1 (Homo sapiens), Q9P0U3 | 360,000 compounds, 0.21% hits | AID 624204, 2012 | inhibition, % at 10 µM | recombinant SENP1 catalytic domain, CyPet-SUMO1-YPet FRET cleavage;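 active = inhibition at least 30% at 10 µM, raw YFP signal under a set limit, fluorescence ratio 0.5 to 1.5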;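 also: 0% = enzyme with DMSO and 100% = no enzyme wells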
# Target sequence (Q9P0U3 419-644 limits assumed): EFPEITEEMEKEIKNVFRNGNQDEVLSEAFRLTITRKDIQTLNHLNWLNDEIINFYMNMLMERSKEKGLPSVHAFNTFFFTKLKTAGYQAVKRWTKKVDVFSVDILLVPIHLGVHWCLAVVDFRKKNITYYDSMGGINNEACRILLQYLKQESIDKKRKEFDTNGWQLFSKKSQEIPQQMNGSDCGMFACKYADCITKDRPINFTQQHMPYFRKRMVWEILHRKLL
#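 Material – human SENP1 catalytic domain · Input – SENP1 enzyme, 20 pM final · Compound dosing – single concentration of 10 µM compound, 0.5% DMSO final · Timing – enzyme reaction for 50 min at room temperature, dark · Measured by – FRET fluorescence in CFP and YFP emission channels · Control set – no-enzyme wells low, DMSO-plus-enzyme wells high control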
# NadD inh = inhibitors of S. aureus NadD, primary screen, biochemical, colorimetric, uHTS | Nicotinate-nucleotide adenylyltransferase NadD (Staphylococcus aureus N315) | purified NadD enzyme, colorimetric absorbance read-out | inhibition, % at 20 µM | 360,000 compounds, 0.78% hits | AID 602399, 2012; in the data active = inhibition above about 26%
# UCH37 inh = inhibitors of human UCH37 deubiquitinase, primary screen, biochemical, Ub-AMC cleavage, fluorescence; purified proteasome/UCH37; inhibition, % (test concentration not listed); Ubiquitin carboxyl-terminal hydrolase isozyme L5 (Homo sapiens), Q9Y5K5; 330,000 compounds, 0.33% hits;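 active = mean inhibition over replicate wells above about 20%, limit read from the data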;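 also: 0% = compound-free wells with enzyme and 100% = wells lacking proteasome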
# Target sequence (Q9Y5K5 whole entry, looked up): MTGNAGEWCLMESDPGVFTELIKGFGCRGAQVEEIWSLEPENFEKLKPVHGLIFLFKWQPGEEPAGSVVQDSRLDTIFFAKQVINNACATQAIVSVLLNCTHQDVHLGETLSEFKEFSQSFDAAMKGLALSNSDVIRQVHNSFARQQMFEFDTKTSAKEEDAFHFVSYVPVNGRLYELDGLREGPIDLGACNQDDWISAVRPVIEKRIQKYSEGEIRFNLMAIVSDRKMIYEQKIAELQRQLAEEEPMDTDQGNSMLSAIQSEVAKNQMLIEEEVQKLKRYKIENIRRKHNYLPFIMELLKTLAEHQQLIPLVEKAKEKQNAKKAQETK
#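 System: Proteasome-associated human UCH37 deubiquitinase; Input: 0.15 nM proteasome in added enzyme buffer; Also added: Ub-AMC substrate from 1 µM stock; Incubation: 30 min compound-proteasome preincubation then 25 min substrate reaction, room temperature; Detection: fluorescence, ex 355 nm, em 460 nm; Read-out: % inhibition of Ub-AMC cleavage fluorescence; Benchmarks: no-proteasome and no-compound wells.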
# ATG4B inhibitor = ATG4B protease inhibitors, primary screen, biochemical, fluorescence, uHTS. Cysteine protease ATG4B (Homo sapiens), Q9Y4P1. AID 504462, 2011. ATG4B cleavage of LC3-PLA2, NBD-HPC fluorescence, 1 h. 340,000 compounds, 0.51% hits. inhibition, % at 8.33 µM; in the data active = inhibition above about 40%
# NR3A LBD binder = binders of NR3A ligand-binding domain, primary screen, biophysical, differential scanning fluorimetry, uHTS; AID 1259313, 2017; 340,000 compounds, 2.5% hits; Tm shift relative to glycine control, % at 25 µM; Glutamate receptor ionotropic, NMDA 3A (GRIN3A) ligand-binding domain; NR3A LBD differential scanning fluorimetry, Tm shift; 0% = protein alone, 100% = glycine-bound protein;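 active = melting temperature shift of at least 10% of the positive control shift, at one fixed dose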
# An asterisk follows results filed as active; . = no result given. Compounds with a hit are over-represented: about 3.6% of the library has one in this group of screens.
SMILES,SENP1 FRET inh,NadD inh,UCH37 inh,ATG4B inhibitor,NR3A LBD binder
Cc1ccc(NC(=O)Cn2nnc(-c3ccccc3NC(=O)c3cccs3)n2)cc1,1,10,-20,-3,20*
Cc1cccc2c(=O)cc(C)n(Cc3ccccc3)c12,2,3,0,-8,12*
CC(C)=CCC/C(C)=C/C=NNC(=O)c1cccc([N+](=O)[O-])c1,.,.,3,.,.
CC(=O)OCC(=O)Nc1ccc(C(C)=O)cc1,4,3,3,5,3
COc1cc(OC)cc(C(=O)N[C@H](C(=O)OCC(N)=O)C(C)C)c1,1,-1,1,-8,11*
COc1cc(C=NNC(=S)NN=Cc2cc(OC)c(OC)c(OC)c2)cc(OC)c1OC,.,.,5,.,.
COC(=O)N/N=C/c1ccc(-c2cc(Cl)cc(Cl)c2)o1,2,-9,.,-6,-12
Cl/C(C=NN1CCN(c2ccccn2)CC1)=C\c1ccccc1,.,.,1,.,.
Cc1cccnc1NS(=O)(=O)c1cccc([N+](=O)[O-])c1,1,-4,2,-5,-2
COc1ccc(NS(=O)(=O)c2cc([N+](=O)[O-])ccc2NN=Cc2c(C)[nH]c3ccccc23)cc1,.,.,6,.,.
O=C(N/N=C/c1ccc(F)cc1)c1ccccc1,1,-5,.,-5,-17
CCCCC1=CC2=C(c3ccco3)C(=O)C(C)(OC(=O)c3ccc(OC)cc3)C(=O)C2=CN1Cc1ccc(OC)cc1 (stereo not drawn),.,.,3,.,.
Cc1nn(-c2ccccc2)c(C)c1C=NNC(=O)CSc1nnc(SCc2cccc3ccccc23)s1,.,.,7,.,.
NC(=NOC(=O)c1ccccc1[N+](=O)[O-])c1ccccn1,.,.,4,.,.
O=C(/C=C/c1ccc(F)cc1)NC(=S)Nc1ccccc1C(=O)NC1CCCCC1,-1,3,7,2,1
O=C(NC(=S)Nc1ccc(Cl)cc1)c1ccccc1,3,-4,2,0,1
C#CCN(C[C@H]1[C@H](OC(=O)NCc2ccc(OC)c(OC)c2)[C@H](OC(=O)NCc2ccc(OC)c(OC)c2)C[C@H]2C(=O)N(c3ccccc3)C(=O)[C@@H]12)S(=O)(=O)c1ccc(C)cc1,-2,-3,.,.,.
O=C(Nc1cc(S(=O)(=O)N2CCCCC2)ccc1Cl)c1ccncc1,0,5,.,-6,-3
CCc1cccc(NC(=O)c2cccc(S(=O)(=O)N3CCN(C)CC3)c2)c1,2,1,2,-11,-1
O=C(CSc1nc2ccccc2o1)NN=Cc1ccc(C(=O)O)cc1,.,.,4,.,.
O=C(Nc1cc(S(=O)(=O)Nc2ccccc2Cl)ccc1O)c1sc2cc(Cl)ccc2c1Cl,6,28,-13,-8,150*
ON=Cc1cc(Br)ccc1OCc1ccccc1F,.,.,2,.,.
CCc1ccc(NC(=O)CCc2nnc3ccc(N4CCC5(CC4)OCCO5)nn23)cc1,3,3,2,-4,11*
COc1cccc(NC(=O)CN(C)C(=O)c2oc3c(ccc4ccccc43)c2C)c1,-14,-7,0,-35,17*
Cc1ccc(CONC(=O)N=CN(C)C)cc1,.,.,-1,.,.
SMILES,SENP1 FRET inh,NadD inh,UCH37 inh,ATG4B inhibitor,NR3A LBD binder
CN1/C(=C/C=C(C#N)C#N)C(C)(C)c2ccccc21,-35,-3,3,-40,4
O=C(NC(NC(=S)Nc1ccc(Cl)cc1Cl)C(Cl)(Cl)Cl)c1cccc([N+](=O)[O-])c1 (stereo not drawn),1,1,5,10,21*
O=C(CNC(=O)C1COc2ccccc2O1)NN=Cc1ccc(Cl)cc1 (stereo not drawn),.,.,3,.,.
Cc1sc(NC(=O)COc2ccccc2)c(C#N)c1-c1ccccc1,2,-6,1,0,10
O=C(NNC(=O)c1cc2cc(OC(F)(F)F)ccc2[nH]1)c1cccc(C(F)(F)F)c1,-2,-1,4,-6,23*
CCCCNS(=O)(=O)c1ccc(NC(=O)C(Sc2ccccc2)c2ccccc2)cc1 (stereo not drawn),2,-1,3,-2,21*
Cn1c(SCC(=O)N2CCN(c3cccc(Cl)c3)CC2)nnc1-c1ccncc1,1,1,5,-14,-2
CC(=NNC(=O)Cn1nc2ccccc2n1)c1ccc(F)cc1,.,.,-2,.,.
O=C(OCC(=O)N1CCN(C(=O)c2ccco2)CC1)c1cc(-c2ccc(Cl)c(Cl)c2Cl)nc2ccccc12,0,13,-42,3,-2
O=C(Nc1ccc2c(c1)OCCO2)N1CCN(c2ccc(F)cc2)CC1,2,1,2,0,-3
C/C(=N/NS(=O)(=O)c1ccc(Cl)cc1)c1cccc(NC(=O)c2ccc(Cl)cc2Cl)c1,0,7,.,-9,18*
CCCOc1ccc(/C=C/C(=O)NCc2ccccc2)cc1,2,-4,1,18,12*
COc1ccc(/C(C)=N/NC(=S)NCCc2ccccc2)c(O)c1,-3,5,.,0,23*
Cc1ccc(S(=O)(=O)N(C)N=Cc2ccc(N(C)C)cc2)cc1,.,.,4,.,.
COc1ccccc1C(=O)NC(=S)Nc1ccc(NC(=O)c2cccs2)cc1,0,5,5,10,30*
Nc1nonc1-n1nnc(C(=O)N/N=C/c2ccc(OCc3ccccc3F)cc2)c1CN1CCCCC1,1,26,.,-8,16*
NC(=O)c1cc([N+](=O)[O-])ccc1Nc1ccccc1,1,-4,-1,-6,-3
O=C(N/N=C/c1ccccn1)c1c[nH]c2ccccc12,-3,-1,.,-8,4
O=C(Nc1ccc(Cl)c(Cl)c1)Nc1cc(S(=O)(=O)N2CCOCC2)ccc1N1CCCC1,2,21,1,30,11*
Cc1cccc(C)c1OCc1cc(C(=O)N2CCN(C3CCCC3)CC2)no1,-1,-7,5,30,4
CNc1nc2ccccc2n1/N=C/c1cccc(OC)c1OC,0,-11,.,-12,32*
COc1cc2c(cc1NC(=O)Nc1cccc(C)c1)oc1ccccc12,-1,-7,-76,9,39*
C/C(C=NNC(=O)c1cnccn1)=C/c1ccccc1,.,.,12,.,.
COC(=O)/C=C1/S/C(=N/NC(=O)c2ccc(OC)cc2)NC1=O,4,7,25*,-9,1
CSc1cccc(NC(=O)c2ccc(NC3=NC4CS(=O)(=O)CC4S3)cc2)c1 (stereo not drawn),-1,5,2,-27,28*
SMILES,SENP1 FRET inh,NadD inh,UCH37 inh,ATG4B inhibitor,NR3A LBD binder
COCC(=O)n1nc(-c2ccccc2)nc1NCc1ccc(F)cc1,2,-4,4,15,13*
O=C(Nc1ccc(Cl)cc1)Nc1ccon1,-2,-1,2,-7,14*
Nc1cc2c(cc1Br)-c1ccc(F)cc1C2O (stereo not drawn),0,-3,5,-9,18*
O=C(NN=C/C=C\c1ccccc1[N+](=O)[O-])c1cccnc1,.,.,8,.,.
COc1ccc(S(=O)(=O)N2CCN(C(=O)c3cnc(C)cn3)CC2)cc1,-3,-3,34*,-14,-3
COc1ccc(Nc2nc3ccccc3nc2NS(=O)(=O)c2cccs2)cc1,-23,-2,-6,-3,22*
CC1CCCCN1C(=O)C12CCC(C)(C(=NO)C1)C2(C)C (stereo not drawn),.,.,1,.,.
O=C(COC(=O)c1cc(S(=O)(=O)N2CCCC2)ccc1O)Nc1ccc(S(=O)(=O)N2CCOCC2)cc1,1,-2,-9,-9,-6
